Measurements collected from several papers.
Effect on: cell growth or viability

Structure (SMILES)	cell line	method	concentration	time	endpoint	result
Cn1cc(C(c2ccc(C(=O)O)cc2)c2cn(C)c3ccccc23)c2ccccc21	KG-1		20 µM	48 h	inhibition	25%
COc1cccc(Oc2ccccc2NC(=O)CNC(=O)c2cccc3ccccc23)c1	Malme-3M	SRB		48 h	GI50	17 µM
COc1cc(-c2ccc(-c3ccc(C(=N)N)nc3)s2)cc(OC)c1OC	Malme-3M	SRB			GI50	1.53 µM
COc1ccccc1S(=O)(=O)Nc1ccc2c(c1)CN(C)C(=O)N2	PL-21	ATP luminescence			GI50	10 µM
CCn1c2ccccc2c2cc(C3CC(c4cc5cccc(OC)c5oc4=O)=NN3C(N)=O)ccc21 (centres unmarked)	NRK-52E	MTT		24 h	IC50	40.3 µM
COc1ccc(-c2ccc(-c3ccc(C(=N)N)nc3)s2)cc1Cl	Malme-3M	SRB			GI50	1.78 µM
CCn1c2ccccc2c2cc(C3CC(c4cc5cccc(OC)c5oc4=O)=NN3c3cccc(Cl)c3)ccc21 (centres unmarked)	NRK-52E	MTT		24 h	IC50	24.2 µM
CC(C)n1cc(C(c2ccc(/C=C/C(=O)O)s2)c2cn(C(C)C)c3ccccc23)c2ccccc21	KG-1		5 µM	48 h	inhibition	12%
CN1CCN(C(=O)[C@H](CCCN[C@@H]2C[C@H]2c2ccc(F)cc2)NC(=O)c2ccc(-n3ccnn3)cc2)CC1	MOLM-13	resazurin		96 h	EC50	5.38 nM
Cn1cc(C(c2ccc(/C=C/C(=O)O)s2)c2cn(C)c3ccccc23)c2ccccc21	KG-1		20 µM	48 h	inhibition	7%
C/C(=N\NC(=O)c1cccc(S(=O)(=O)N2CCN(C)CC2)c1)c1cc(Cl)ccc1O	MOLM-13	resazurin		96 h	EC50	285 nM
